Source: ChEMBL document CHEMBL1154113, “Synthesis, cannabinoid receptor affinity, molecular modeling studies and in vivo pharmacological evaluation of new substituted 1-aryl-5-(1H-pyrrol-1-yl)-1H-pyrazole-3-carboxamides. 2. Effect of the 3-carboxamide substituent on the affinity and selectivity profile” (Bioorg Med Chem, 2009)
Calls of active or inactive are those of the source. The rule behind the calls is not given here.

Columns and labels:
[1] = target: Cannabinoid receptor 1 (Homo sapiens, UniProt P21554); assay: biochemical; assay type: cell-based, HEK293
[2] = target: Cannabinoid receptor 2 (Homo sapiens, UniProt P34972); assay: Displacement of [3H]CP-55940 from human recombinant CB2 receptor expressed in HEK cells; assay type: cell-based, HEK293
[3] = species: Homo sapiens; assay: Selectivity index, ratio of Ki for human recombinant CB2 receptor to Ki for human recombinant CB1 receptor
[4] = test system: Rattus norvegicus; assay: Reduction in cumulative food intake in Wistar rat at 1 mg/kg, ip measured 360 mins after lights off; assay type: functional
In short: (§1)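 Adult male Wistar rats, about 400 g, housed singly under an inverted 12:12 h cycle, with free access to chow and water. Groups of n = 6–8 were matched on body weight and intake and given 0, 0.1, 1 or 10 mg/kg ip, suspended in saline with a few drops of Tween 80, 30 min before lights off. Food and water were weighed at 60–360 and 1440 min. Newman–Keuls test against vehicle.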

[5] = test system: Rattus norvegicus; assay: Reduction in cumulative food intake in Wistar rat at 10 mg/kg, ip measured 360 mins after lights off; assay type: functional; conditions: 6 h, route intraperitoneal
In short: as §1

[6] = test system: Rattus norvegicus; assay: Reduction in food intake in Wistar rat at 1 mg/kg, ip after 1440 mins; assay type: functional, organism-based; design: dose 1 mg/kg
In short: as §1

[7] = test system: Rattus norvegicus; assay: Reduction in food intake in Wistar rat at 10 mg/kg, ip after 1440 mins; assay type: functional, organism-based; design: dose 10 mg/kg
In short: as §1

[8] = test system: Rattus norvegicus; assay: Reduction in cumulative water intake in Wistar rat at 0.1 to 10 mg/kg, ip measured 360 mins after lights off; assay type: functional, organism-based
In short: as §1

[9] = test system: Rattus norvegicus; assay: Reduction in cumulative water intake in Wistar rat at 0.1 to 10 mg/kg, ip after 1440 mins; assay type: functional, organism-based
In short: as §1

[10] = test system: Rattus norvegicus; assay: Reduction in cumulative food intake in Wistar rat at 10 mg/kg, ip measured 60 mins after lights off relative to control; assay type: functional; conditions: 1 h, route intraperitoneal
In short: as §1

Sequence of Cannabinoid receptor 2 (P34972 whole entry): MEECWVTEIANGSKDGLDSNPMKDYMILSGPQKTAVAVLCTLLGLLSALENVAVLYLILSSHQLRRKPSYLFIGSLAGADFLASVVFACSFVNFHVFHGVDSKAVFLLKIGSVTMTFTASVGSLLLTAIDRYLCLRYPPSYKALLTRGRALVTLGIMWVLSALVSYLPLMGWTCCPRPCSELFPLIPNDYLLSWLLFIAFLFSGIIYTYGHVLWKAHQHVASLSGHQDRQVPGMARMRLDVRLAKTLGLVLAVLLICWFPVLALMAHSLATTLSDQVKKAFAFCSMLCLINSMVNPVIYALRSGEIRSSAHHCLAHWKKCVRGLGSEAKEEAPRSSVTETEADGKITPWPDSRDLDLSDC
Sequence of Cannabinoid receptor 1 (P21554 whole entry): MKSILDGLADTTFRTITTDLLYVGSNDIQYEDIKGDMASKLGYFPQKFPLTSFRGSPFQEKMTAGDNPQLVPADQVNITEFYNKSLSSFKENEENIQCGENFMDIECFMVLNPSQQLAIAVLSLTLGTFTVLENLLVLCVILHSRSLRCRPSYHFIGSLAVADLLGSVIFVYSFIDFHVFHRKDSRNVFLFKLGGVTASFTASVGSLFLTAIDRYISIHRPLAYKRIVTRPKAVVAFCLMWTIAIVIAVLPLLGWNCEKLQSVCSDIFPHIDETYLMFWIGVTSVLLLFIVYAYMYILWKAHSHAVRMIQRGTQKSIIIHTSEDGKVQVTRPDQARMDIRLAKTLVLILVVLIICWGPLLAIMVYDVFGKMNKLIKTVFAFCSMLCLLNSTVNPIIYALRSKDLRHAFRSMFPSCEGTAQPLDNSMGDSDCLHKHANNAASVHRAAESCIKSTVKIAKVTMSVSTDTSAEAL

Row | SMILES | Ki [1] [nM] | Ki [2] [nM] | Ratio Ki [3] | other results
1 | COc1ccc(CCNC(=O)c2nn(-c3ccc(Cl)cc3Cl)c(-n3cccc3)c2C)cc1Cl | 368 | 2890 | 7.84 | –
2 | Cc1c(C(=O)NCCc2ccc(Cl)c(Cl)c2)nn(-c2ccc(F)cc2F)c1-n1cccc1 | 310 | 1290 | 4.16 | –
3 | Cc1c(C(=O)NC2CCCCCC2)nn(-c2ccc(F)cc2F)c1-n1c(C)ccc1C | 56 | 110 | 1.96 | –
4 | Cc1c(C(=O)NCCc2ccc(Cl)cc2)nn(-c2ccc(Cl)c(Cl)c2)c1-n1c(C)ccc1C | 390 | > 3940 | > 10.1 | –
5 | Cc1c(C(=O)NC2CCCCCC2)nn(-c2ccc(Cl)c(Cl)c2)c1-n1c(C)ccc1C | 12 | 4.2 | 0.35 | –
6 | COc1cc(CNC(=O)c2nn(-c3ccc(F)cc3F)c(-n3cccc3)c2C)c(Br)c(OC)c1OC | 345 | 739 | 2.14 | –
7 | COc1cc(CNC(=O)c2nn(-c3ccc(Cl)cc3Cl)c(-n3cccc3)c2C)c(Br)c(OC)c1OC | 227 | 609 | 2.68 | –
8 | Cc1c(C(=O)NC2CCCCCC2)nn(-c2ccc(Cl)c(Cl)c2)c1-n1cccc1 | 5.6 | 1.3 | 0.23 | –
9 | Cc1c(C(=O)NC2CCCC2)nn(-c2ccc(F)cc2F)c1-n1cccc1 | 2400 | 1100 | 0.46 | –
10 | Cc1c(C(=O)NCCc2ccc(Cl)cc2)nn(-c2ccc(F)cc2F)c1-n1cccc1 | 80 | > 3940 | > 49.2 | –
11 | COc1ccc(CCNC(=O)c2nn(-c3ccc(F)cc3F)c(-n3cccc3)c2C)cc1Cl | 948 | 1940 | 2.05 | –
12 | Cc1c(C(=O)NC2CCCC2)nn(-c2ccc(F)cc2F)c1-n1c(C)ccc1C | 840 | 900 | 1.07 | –
13 | Cc1c(C(=O)Nc2ccc(Cl)cc2)nn(-c2ccc(Cl)cc2Cl)c1-n1c(C)ccc1C | 96 | > 3940 | > 41 | –
14 | Cc1c(C(=O)NC(C)c2ccccc2)nn(-c2ccc(Cl)c(Cl)c2)c1-n1c(C)ccc1C (stereo not drawn) | 80 | 5.7 | 0.071 | –
15 | Cc1c(C(=O)NCc2ccc(Cl)cc2)nn(-c2ccc(F)cc2F)c1-n1cccc1 | 340 | 3400 | 10 | –
16 | Cc1c(C(=O)NCc2ccc(Cl)cc2)nn(-c2ccc(Cl)c(Cl)c2)c1-n1cccc1 | 70 | 100 | 1.43 | –
17 | Cc1c(C(=O)NC2CCCC2)nn(-c2ccc(Cl)c(Cl)c2)c1-n1c(C)ccc1C | 36 | 12 | 0.33 | –
18 | Cc1c(C(=O)NC2CCCCCC2)nn(-c2ccc(Cl)cc2Cl)c1-n1c(C)ccc1C | 56 | 80 | 1.43 | –
19 | Cc1c(C(=O)NCCc2ccc(Cl)c(Cl)c2)nn(-c2ccc(F)cc2F)c1-n1c(C)ccc1C | 54 | > 3940 | > 73 | –
20 | Cc1c(C(=O)NCc2ccc(Cl)c(Cl)c2)nn(-c2ccc(Cl)cc2Cl)c1-n1c(C)ccc1C | – | – | 141 | inhibition in vivo at 1 mg/kg ([4]; 6 h, route intraperitoneal): 15%; inhibition in vivo at 10 mg/kg [5]: 25%; Activity [6]: Active; Activity [7]: Active; Activity [8]: inactive; Activity [9]: inactive
21 | Cc1c(C(=O)NCCc2ccc(Cl)c(Cl)c2)nn(-c2ccc(Cl)cc2Cl)c1-n1cccc1 | 157 | > 3940 | > 25.1 | –
22 | COc1cc(CNC(=O)c2nn(-c3ccc(Cl)cc3Cl)c(-n3c(C)ccc3C)c2C)c(Br)c(OC)c1OC | 144 | 553 | 3.84 | –
23 | Cc1c(C(=O)NCCc2ccc(Cl)cc2)nn(-c2ccc(Cl)cc2Cl)c1-n1c(C)ccc1C | 30 | > 3940 | > 131 | –
24 | Cc1c(C(=O)NC2CCCC2)nn(-c2ccc(Cl)cc2Cl)c1-n1c(C)ccc1C | 150 | 310 | 2.07 | –
25 | Cc1c(C(=O)Nc2ccc(Cl)cc2)nn(-c2ccc(F)cc2F)c1-n1cccc1 | 2100 | > 3940 | 3.76 | –
26 | COc1ccc(CCNC(=O)c2nn(-c3ccc(Cl)cc3Cl)c(-n3c(C)ccc3C)c2C)cc1Cl | 112 | 3480 | 31.1 | –
27 | Cc1c(C(=O)NCCc2ccc(Cl)cc2Cl)nn(-c2ccc(F)cc2F)c1-n1cccc1 | 380 | 667 | 1.75 | –

Row | SMILES | Ki [1] [nM] | Ki [2] [nM] | Ratio Ki [3] | other results
28 | Cc1c(C(=O)NCCc2ccc(Cl)cc2Cl)nn(-c2ccc(F)cc2F)c1-n1c(C)ccc1C | 41 | 721 | 17.6 | –
29 | Cc1c(C(=O)NC(c2ccccc2)c2ccc(Cl)cc2)nn(-c2ccc(Cl)c(Cl)c2)c1-n1c(C)ccc1C (stereo not drawn) | > 2820 | > 3940 | – | –
30 | Cc1c(C(=O)Nc2ccc(Cl)cc2)nn(-c2ccc(F)cc2F)c1-n1c(C)ccc1C | 560 | > 3940 | > 7.04 | –
31 | Cc1c(C(=O)NCc2ccc(Cl)cc2)nn(-c2ccc(F)cc2F)c1-n1c(C)ccc1C | 56 | > 3940 | > 70.4 | –
32 | Cc1c(C(=O)NC2CCCCCC2)nn(-c2ccc(F)cc2F)c1-n1cccc1 | 560 | 200 | 0.36 | –
33 | Cc1c(C(=O)Nc2ccc(Cl)cc2)nn(-c2ccc(Cl)c(Cl)c2)c1-n1c(C)ccc1C | > 2820 | > 3940 | – | –
34 | Cc1c(C(=O)NC2CCCCCC2)nn(-c2ccc(Cl)cc2Cl)c1-n1cccc1 | 20 | 20 | 1 | –
35 | Cc1c(C(=O)NCCc2ccc(Cl)cc2)nn(-c2ccc(F)cc2F)c1-n1c(C)ccc1C | 50 | > 3940 | > 78.8 | Activity [4]: Active; inhibition in vivo at 10 mg/kg [5]: 25%; Activity [7]: Active; Activity [8]: inactive; Activity [9]: inactive; inhibition in vivo at 10 mg/kg [10]: 40%
36 | COc1ccc(CCNC(=O)c2nn(-c3ccc(F)cc3F)c(-n3c(C)ccc3C)c2C)cc1Cl | 99 | > 3940 | > 39.8 | –
37 | Cc1c(C(=O)NC2CCCC2)nn(-c2ccc(Cl)c(Cl)c2)c1-n1cccc1 | 50 | 12 | 0.24 | –
38 | COc1cc(CNC(=O)c2nn(-c3ccc(F)cc3F)c(-n3c(C)ccc3C)c2C)c(Br)c(OC)c1OC | 165 | 373 | 2.26 | –
39 | Cc1c(C(=O)NCCc2ccc(Cl)cc2Cl)nn(-c2ccc(Cl)cc2Cl)c1-n1cccc1 | 218 | > 3940 | > 18.1 | –
40 | Cc1c(C(=O)NCCc2ccc(Cl)cc2)nn(-c2ccc(Cl)c(Cl)c2)c1-n1cccc1 | 240 | 1200 | 5 | –
41 | Cc1c(C(=O)Nc2ccc(Cl)cc2)nn(-c2ccc(Cl)c(Cl)c2)c1-n1cccc1 | 1300 | 790 | 0.61 | –
42 | Cc1c(C(=O)NCc2ccc(Cl)cc2)nn(-c2ccc(Cl)cc2Cl)c1-n1cccc1 | 140 | 940 | 6.71 | –
43 | Cc1c(C(=O)NCc2ccc(Cl)cc2)nn(-c2ccc(Cl)c(Cl)c2)c1-n1c(C)ccc1C | 100 | 790 | 7.9 | –
44 | Cc1c(C(=O)NCCc2ccc(Cl)c(Cl)c2)nn(-c2ccc(Cl)cc2Cl)c1-n1c(C)ccc1C | 117 | > 3940 | > 33.4 | –
45 | Cc1c(C(=O)NCc2ccc(Cl)cc2)nn(-c2ccc(Cl)cc2Cl)c1-n1c(C)ccc1C | 90 | > 3940 | > 43.8 | –
46 | Cc1c(C(=O)NCCc2ccc(Cl)cc2)nn(-c2ccc(Cl)cc2Cl)c1-n1cccc1 | 70 | > 3940 | > 56.2 | –
47 | Cc1c(C(=O)N[C@@H](C)C2CCCCC2)nn(-c2ccc(Cl)c(Cl)c2)c1-n1cccc1 | 3.4 | 2.4 | 0.71 | –
48 | Cc1c(C(=O)NC2CCCCC2)nn(-c2ccc(Cl)c(Cl)c2)c1-n1cccc1 | – | – | 0.3 | –
49 | Cc1c(C(=O)Nc2ccc(Cl)cc2)nn(-c2ccc(Cl)cc2Cl)c1-n1cccc1 | 120 | 80 | 0.67 | –
50 | Cc1c(C(=O)NCCc2ccc(Cl)cc2Cl)nn(-c2ccc(Cl)cc2Cl)c1-n1c(C)ccc1C | 156 | > 3940 | > 25.2 | –
51 | Cc1c(C(=O)NC2CCCC2)nn(-c2ccc(Cl)cc2Cl)c1-n1cccc1 | 84 | 170 | 2.02 | –
52 | Cc1c(C(=O)NC23CC4CC(CC(C4)C2)C3)nn(-c2ccc(Cl)c(Cl)c2)c1-n1cccc1 | 31 | 20 | 0.65 | –
53 | Cc1c(C(=O)NC23CC4CC(CC(C4)C2)C3)nn(-c2ccc(Cl)c(Cl)c2)c1-n1c(C)ccc1C | 5.6 | 12 | 2.14 | –
54 | Cc1c(C(=O)N[C@H](C)C2CCCCC2)nn(-c2ccc(Cl)c(Cl)c2)c1-n1cccc1 | 14 | 1.6 | 0.11 | –
